From ChEMBL document CHEMBL5058577, “EUbOPEN Chemogenomics Library 2 (Multiplex)” (2022)

Tested on: U2OS
Assay: Multiplex assay against U2OS
Assay type: toxicity, cell-based
Settings: human
How it was run: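 Cells stained live at seeding with Hoechst33342, BioTracker Green Microtubule Cytoskeleton Dye, MitoTracker Red and Annexin V Alexa Fluor 680 were imaged on a CQ1 microscope at 37°C and 5% CO2 after compound addition. Their classification by CellPathfinder machine-learning gating ran from Hoechst high-intensity objects versus normal cells, to healthy, pyknosed or fragmented nuclei among normal cells, to mitotic or apoptotic among pyknosed cells. Tubulin, mitochondrial-mass and membrane-permeability phenotypes are per cents of healthy-nucleus cells.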

[1] = 12 h, 1 µM, compound concentration 1 uM, replicate 1
[2] = 12 h, 1 µM, compound concentration 1 uM, replicate 2
[3] = 12 h, 10 µM, compound concentration 10 uM, replicate 1
[4] = 12 h, 10 µM, compound concentration 10 uM, replicate 2
[5] = 24 h, 1 µM, compound concentration 1 uM, replicate 1
[6] = 24 h, 1 µM, compound concentration 1 uM, replicate 2
[7] = 24 h, 10 µM, compound concentration 10 uM, replicate 1
[8] = 24 h, 10 µM, compound concentration 10 uM, replicate 2
[9] = 48 h, 1 µM, compound concentration 1 uM, replicate 1
[10] = 48 h, 1 µM, compound concentration 1 uM, replicate 2
[11] = 48 h, 10 µM, compound concentration 10 uM, replicate 1
[12] = 48 h, 10 µM, compound concentration 10 uM, replicate 2

In the case of `O=C(CCCc1ccccc1)Nc1nc2ccccc2c(=O)s1`, the “Population Apoptotic (%)” value [1] is reported as 92%, the “Population Fragmented Nuclei (%)” value [1] is reported as 26% and the “Population Healthy Nuclei (%)” value [1] is reported as 64%. For the same compound, the “Population Hoechst High Intensity Objects (%)” value [1] was 2%, the “Population Membrane Permeable-Phenotype (%)” value [1] was 4% and the “Population Mitochondria Different-Phenotype (%)” value [1] was 2%. For the same compound, the “Population Mitotic Cells (%)” value [1] was 7%, the “Population Normal (%)” value [1] was 97% and the “Population Pyknosed Nuclei (%)” value [1] was 9%. For the same compound, the “Population Tubulin-Different-Phenotype (%)” value [1] was 1%, the “Total Cell Count” value [1] was 274 and the “Population Apoptotic (%)” value [2] was 55%. The “Population Fragmented Nuclei (%)” value [2] was 17%, the “Population Healthy Nuclei (%)” value [2] was 74% and the “Population Hoechst High Intensity Objects (%)” value [2] was 0%. The “Population Membrane Permeable-Phenotype (%)” value [2] was 7%, the “Population Mitochondria Different-Phenotype (%)” value [2] was 3% and the “Population Mitotic Cells (%)” value [2] was 44%. The “Population Normal (%)” value [2] was 100%, the “Population Pyknosed Nuclei (%)” value [2] was 7% and the “Population Tubulin-Different-Phenotype (%)” value [2] was 2%. For the same compound, the “Total Cell Count” value [2] was 113, the “Population Apoptotic (%)” value [3] was 72% and the “Population Fragmented Nuclei (%)” value [3] was 31%. The “Population Healthy Nuclei (%)” value [3] was 58%, the “Population Hoechst High Intensity Objects (%)” value [3] was 2% and the “Population Membrane Permeable-Phenotype (%)” value [3] was 2%. For the same compound, the “Population Mitochondria Different-Phenotype (%)” value [3] was 0%, the “Population Mitotic Cells (%)” value [3] was 28% and the “Population Normal (%)” value [3] was 97%. The “Population Pyknosed Nuclei (%)” value [3] was 9%, the “Population Tubulin-Different-Phenotype (%)” value [3] was 1% and the “Total Cell Count” value [3] was 270. For the same compound, the “Population Apoptotic (%)” value [4] was 100%, the “Population Fragmented Nuclei (%)” value [4] was 20% and the “Population Healthy Nuclei (%)” value [4] was 67%. For the same compound, the “Population Hoechst High Intensity Objects (%)” value [4] was 4%, the “Population Membrane Permeable-Phenotype (%)” value [4] was 7% and the “Population Mitochondria Different-Phenotype (%)” value [4] was 6%. For the same compound, the “Population Mitotic Cells (%)” value [4] was 0%, the “Population Normal (%)” value [4] was 95% and the “Population Pyknosed Nuclei (%)” value [4] was 11%. For the same compound, the “Population Tubulin-Different-Phenotype (%)” value [4] was 6%, the “Total Cell Count” value [4] was 101 and the “Population Apoptotic (%)” value [5] was 79%. For the same compound, the “Population Fragmented Nuclei (%)” value [5] was 22%, the “Population Healthy Nuclei (%)” value [5] was 68% and the “Population Hoechst High Intensity Objects (%)” value [5] was 1%. For the same compound, the “Population Membrane Permeable-Phenotype (%)” value [5] was 4%, the “Population Mitochondria Different-Phenotype (%)” value [5] was 2% and the “Population Mitotic Cells (%)” value [5] was 20%. For the same compound, the “Population Normal (%)” value [5] was 98%, the “Population Pyknosed Nuclei (%)” value [5] was 9% and the “Population Tubulin-Different-Phenotype (%)” value [5] was 2%. For the same compound, the “Total Cell Count” value [5] was 325, the “Population Apoptotic (%)” value [6] was 84% and the “Population Fragmented Nuclei (%)” value [6] was 17%. The “Population Healthy Nuclei (%)” value [6] was 73%, the “Population Hoechst High Intensity Objects (%)” value [6] was 0% and the “Population Membrane Permeable-Phenotype (%)” value [6] was 8%. For the same compound, the “Population Mitotic Cells (%)” value [6] was 15%, the “Population Normal (%)” value [6] was 100% and the “Population Tubulin-Different-Phenotype (%)” value [6] was 3%. The “Total Cell Count” value [6] was 141, the “Population Apoptotic (%)” value [7] was 86% and the “Population Fragmented Nuclei (%)” value [7] was 25%. The “Population Healthy Nuclei (%)” value [7] was 65%, the “Population Hoechst High Intensity Objects (%)” value [7] was 2% and the “Population Membrane Permeable-Phenotype (%)” value [7] was 5%. For the same compound, the “Population Mitochondria Different-Phenotype (%)” value [7] was 1%, the “Population Mitotic Cells (%)” value [7] was 13% and the “Population Normal (%)” value [7] was 97%. For the same compound, the “Population Pyknosed Nuclei (%)” value [7] was 9%, the “Population Tubulin-Different-Phenotype (%)” value [7] was 4% and the “Total Cell Count” value [7] was 319. For the same compound, the “Population Apoptotic (%)” value [8] was 100%, the “Population Fragmented Nuclei (%)” value [8] was 19% and the “Population Healthy Nuclei (%)” value [8] was 71%. For the same compound, the “Population Hoechst High Intensity Objects (%)” value [8] was 1%, the “Population Membrane Permeable-Phenotype (%)” value [8] was 8% and the “Population Mitochondria Different-Phenotype (%)” value [8] was 2%. The “Population Mitotic Cells (%)” value [8] was 0%, the “Population Normal (%)” value [8] was 98% and the “Population Tubulin-Different-Phenotype (%)” value [8] was 3%. The “Total Cell Count” value [8] was 124, the “Population Apoptotic (%)” value [9] was 91% and the “Population Fragmented Nuclei (%)” value [9] was 13%. For the same compound, the “Population Healthy Nuclei (%)” value [9] was 76%, the “Population Hoechst High Intensity Objects (%)” value [9] was 7% and the “Population Membrane Permeable-Phenotype (%)” value [9] was 3%. The “Population Mitochondria Different-Phenotype (%)” value [9] was 2%, the “Population Mitotic Cells (%)” value [9] was 8% and the “Population Normal (%)” value [9] was 92%. For the same compound, the “Population Pyknosed Nuclei (%)” value [9] was 9%, the “Population Tubulin-Different-Phenotype (%)” value [9] was 1% and the “Total Cell Count” value [9] was 394. The “Population Apoptotic (%)” value [10] was 87%, the “Population Fragmented Nuclei (%)” value [10] was 19% and the “Population Healthy Nuclei (%)” value [10] was 71%. For the same compound, the “Population Hoechst High Intensity Objects (%)” value [10] was 5%, the “Population Mitochondria Different-Phenotype (%)” value [10] was 3% and the “Population Mitotic Cells (%)” value [10] was 12%. The “Population Normal (%)” value [10] was 94%, the “Population Pyknosed Nuclei (%)” value [10] was 8% and the “Population Tubulin-Different-Phenotype (%)” value [10] was 6%. For the same compound, the “Total Cell Count” value [10] was 192, the “Population Apoptotic (%)” value [11] was 91% and the “Population Fragmented Nuclei (%)” value [11] was 20%. The “Population Healthy Nuclei (%)” value [11] was 70%, the “Population Hoechst High Intensity Objects (%)” value [11] was 2% and the “Population Membrane Permeable-Phenotype (%)” value [11] was 5%. The “Population Mitochondria Different-Phenotype (%)” value [11] was 0%, the “Population Mitotic Cells (%)” value [11] was 8% and the “Population Normal (%)” value [11] was 97%. For the same compound, the “Population Pyknosed Nuclei (%)” value [11] was 8%, the “Population Tubulin-Different-Phenotype (%)” value [11] was 3% and the “Total Cell Count” value [11] was 427. The “Population Apoptotic (%)” value [12] was 95%, the “Population Fragmented Nuclei (%)” value [12] was 15% and the “Population Healthy Nuclei (%)” value [12] was 72%. The “Population Hoechst High Intensity Objects (%)” value [12] was 0%, the “Population Membrane Permeable-Phenotype (%)” value [12] was 9% and the “Population Mitochondria Different-Phenotype (%)” value [12] was 3%. The “Population Mitotic Cells (%)” value [12] was 4%, the “Population Normal (%)” value [12] was 99% and the “Population Pyknosed Nuclei (%)” value [12] was 12%. The “Population Tubulin-Different-Phenotype (%)” value [12] was 5% and the “Total Cell Count” value [12] was 175.
